Measurements taken from ChEMBL document CHEMBL1148855, “Synthesis and antibacterial activity of 4,5,6,7-tetrahydro-thieno[3,2-c]pyridine quinolones” (2007).
In brackets after ≈: the same amount, converted by molar mass.

How the values were obtained:
Assay type in all cases: functional
[1] = test system: Bacillus subtilis; test: Antibacterial activity against Bacillus subtilis ATCC 6633 by micro-broth dilution method
Summary of the method: (§1)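 MIC taken as the lowest concentration giving 90% inhibition of bacterial growth. Determined by microbroth dilution following National Committee (NCCLS) guidance, with each value determined in triplicate.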

[2] = test system: Staphylococcus epidermidis; test: Antibacterial activity against Staphylococcus epidermidis ATCC 12228 by micro-broth dilution method; summary of the method: as §1
[3] = test system: Staphylococcus aureus; test: Antibacterial activity against Staphylococcus aureus ATCC 33591 by micro-broth dilution method; summary of the method: as §1
[4] = test system: Enterococcus faecalis; test: Antibacterial activity against Enterococcus faecalis ATCC 29212 by micro-broth dilution method; summary of the method: as §1
[5] = test system: Pseudomonas aeruginosa; test: Antibacterial activity against Pseudomonas aeruginosa ATCC 27853 by micro-broth dilution method; summary of the method: as §1
[6] = test system: Klebsiella pneumoniae; test: Antibacterial activity against Klebsiella pneumoniae ATCC 10031 by micro-broth dilution method; summary of the method: as §1
[7] = test system: Escherichia coli; test: Antibacterial activity against Escherichia coli ATCC 25922 by micro-broth dilution method; summary of the method: as §1
[8] = test system: Staphylococcus aureus; test: Antibacterial activity against Staphylococcus aureus ATCC 25923 by micro-broth dilution method; summary of the method: as §1
[9] = test system: Staphylococcus aureus; test: Antibacterial activity against Staphylococcus aureus ATCC 29213 by micro-broth dilution method; summary of the method: as §1
[10] = test system: Staphylococcus aureus; test: Antibacterial activity against Staphylococcus aureus ATCC 33592 by micro-broth dilution method; summary of the method: as §1
[11] = test system: Staphylococcus aureus; test: Antibacterial activity against methicillin-resistant Staphylococcus aureus ATCC 700699 by micro-broth dilution method
Summary of the method: (§2)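 Microbroth dilution run per National Committee guidelines; MIC taken as the concentration giving 90% inhibition of bacterial growth. Tested within a broader panel of susceptible and resistant Gram-positive strains. Reported values come from triplicate determinations.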

[12] = test system: Staphylococcus aureus; test: Antibacterial activity against linezolid-resistant Staphylococcus aureus NRS 119 by microbroth dilution method; summary of the method: as §2
[13] = test system: Enterococcus faecalis; test: Antibacterial activity against Enterococcus faecalis ATCC 14506 by microbroth dilution method; summary of the method: as §1
[14] = test system: Enterococcus faecalis; test: Antibacterial activity against vancomycin-resistant Enterococcus faecalis ATCC 700802 by micro-broth dilution method; summary of the method: as §2
[15] = test system: Enterococcus faecium; test: Antibacterial activity against vancomycin-resistant Enterococcus faecium ATCC 700221 by microbroth dilution method; summary of the method: as §2
[16] = test system: Streptococcus pneumoniae; test: Antibacterial activity against penicillin-resistant Streptococcus pneumoniae ATCC 700904 by micro-broth dilution method; summary of the method: as §2

Which results are given for `CC(=O)Nc1c(F)c(N2CCc3sccc3C2)c(F)c2c1c(=O)c(C(=O)O)cn2C1CC1`?
MIC [1]: 1 µg/mL (≈ 2.18 µM); MIC [2]: > 16 µg/mL; MIC [3]: > 16 µg/mL; MIC [4]: > 16 µg/mL; MIC [5]: > 16 µg/mL; MIC [6]: > 16 µg/mL; MIC [7]: > 16 µg/mL

For `Nc1c(F)c(N2CCc3sc(Br)cc3C2)c(F)c2c1c(=O)c(C(=O)O)cn2C1CC1`, which MIC [1] is on record?
The MIC was over 16 µg/mL.

And the MIC [2]?
Its MIC is over 16 µg/mL.

And the MIC [4]?
The MIC was over 16 µg/mL.

And the MIC [5]?
The MIC was over 16 µg/mL.

And the MIC [6]?
The MIC was over 16 µg/mL.

And the MIC [7]?
The MIC was over 16 µg/mL.

`COc1c(N2CCc3sc([N+](=O)[O-])cc3C2)c(F)cc2c(=O)c(C(=O)O)cn(C3CC3)c12` was tested. Which MIC [1] did it give?
Its MIC is at most 0.12 µg/mL.

And the MIC [2]?
Its MIC is 4 µg/mL (≈ 8.71 µM).

What about the MIC [3] of the same molecule?
Its MIC is at most 0.12 µg/mL.

What about the MIC [4] of the same molecule?
The MIC was at most 0.12 µg/mL.

What about the MIC [5] of the same molecule?
Its MIC is 1 µg/mL (≈ 2.18 µM).

And the MIC [6]?
The MIC was 0.25 µg/mL (≈ 0.544 µM).

What about the MIC [7] of the same molecule?
The MIC was 0.5 µg/mL (≈ 1.09 µM).

And the MIC [8]?
The MIC was 4 µg/mL (≈ 8.71 µM).

And the MIC [9]?
Its MIC is 4 µg/mL (≈ 8.71 µM).

And the MIC [10]?
Its MIC is 8 µg/mL (≈ 17.4 µM).

And the MIC [11]?
Its MIC is 16 µg/mL (≈ 34.8 µM).

What about the MIC [12] of the same molecule?
Its MIC is over 16 µg/mL.

And the MIC [13]?
Its MIC is over 16 µg/mL.

What about the MIC [14] of the same molecule?
The MIC was 16 µg/mL (≈ 34.8 µM).

What about the MIC [15] of the same molecule?
The MIC was over 16 µg/mL.

What about the MIC [16] of the same molecule?
Its MIC is 0.5 µg/mL (≈ 1.09 µM).

For `O=C(O)c1cn(C2CC2)c2c(F)c(N3CCc4sccc4C3)c(F)c(F)c2c1=O`, which MIC [1] is on record?
The MIC was 0.25 µg/mL (≈ 0.595 µM).

And the MIC [2]?
The MIC was 2 µg/mL (≈ 4.76 µM).

What about the MIC [3] of the same molecule?
Its MIC is 4 µg/mL (≈ 9.51 µM).

And the MIC [4]?
The MIC was over 16 µg/mL.

And the MIC [5]?
Its MIC is over 16 µg/mL.

And the MIC [6]?
Its MIC is 8 µg/mL (≈ 19 µM).

And the MIC [7]?
The MIC was 0.5 µg/mL (≈ 1.19 µM).

And the MIC [8]?
The MIC was 2 µg/mL (≈ 4.76 µM).

What about the MIC [9] of the same molecule?
The MIC was 4 µg/mL (≈ 9.51 µM).

And the MIC [10]?
The MIC was 2 µg/mL (≈ 4.76 µM).

What about the MIC [11] of the same molecule?
The MIC was over 16 µg/mL.

And the MIC [12]?
Its MIC is over 16 µg/mL.

What about the MIC [13] of the same molecule?
Its MIC is over 16 µg/mL.

And the MIC [14]?
Its MIC is 16 µg/mL (≈ 38.1 µM).

What about the MIC [15] of the same molecule?
The MIC was over 16 µg/mL.

And the MIC [16]?
The MIC was 2 µg/mL (≈ 4.76 µM).

How did the MIC [1] turn out when `COc1c(N2CCc3sc(COC(C)=O)cc3C2)c(F)cc2c(=O)c(C(=O)O)cn(C3CC3)c12` was run?
The MIC was at most 0.12 µg/mL.

And the MIC [2]?
The MIC was at most 0.12 µg/mL.

And the MIC [3]?
The MIC was 0.25 µg/mL (≈ 0.514 µM).

What about the MIC [4] of the same molecule?
The MIC was 0.5 µg/mL (≈ 1.03 µM).

And the MIC [5]?
Its MIC is over 16 µg/mL.

What about the MIC [6] of the same molecule?
Its MIC is 2 µg/mL (≈ 4.11 µM).

What about the MIC [7] of the same molecule?
Its MIC is 0.5 µg/mL (≈ 1.03 µM).

And the MIC [8]?
Its MIC is 1 µg/mL (≈ 2.06 µM).

And the MIC [9]?
Its MIC is 4 µg/mL (≈ 8.22 µM).

And the MIC [10]?
Its MIC is 2 µg/mL (≈ 4.11 µM).

And the MIC [11]?
Its MIC is 4 µg/mL (≈ 8.22 µM).

And the MIC [12]?
Its MIC is 2 µg/mL (≈ 4.11 µM).

What about the MIC [14] of the same molecule?
Its MIC is 1 µg/mL (≈ 2.06 µM).

And the MIC [16]?
The MIC was at most 0.12 µg/mL.

How did the MIC [1] turn out when `O=C(O)c1cn(C2CC2)c2cc(N3CCc4sc(Br)cc4C3)c(F)cc2c1=O` was run?
Its MIC is at most 0.12 µg/mL.

And the MIC [2]?
Its MIC is 0.5 µg/mL (≈ 1.08 µM).

What about the MIC [3] of the same molecule?
The MIC was 4 µg/mL (≈ 8.63 µM).

What about the MIC [5] of the same molecule?
The MIC was over 16 µg/mL.

And the MIC [6]?
Its MIC is 2 µg/mL (≈ 4.32 µM).

And the MIC [7]?
Its MIC is 1 µg/mL (≈ 2.16 µM).

What about the MIC [8] of the same molecule?
Its MIC is 0.5 µg/mL (≈ 1.08 µM).

What about the MIC [9] of the same molecule?
Its MIC is 4 µg/mL (≈ 8.63 µM).

And the MIC [10]?
Its MIC is 4 µg/mL (≈ 8.63 µM).

What about the MIC [11] of the same molecule?
Its MIC is over 16 µg/mL.

And the MIC [12]?
The MIC was over 16 µg/mL.

And the MIC [13]?
Its MIC is over 16 µg/mL.

What about the MIC [14] of the same molecule?
The MIC was over 16 µg/mL.

What about the MIC [16] of the same molecule?
The MIC was 2 µg/mL (≈ 4.32 µM).

For `O=C(O)c1cn(C2CC2)c2cc(N3CCNCC3)c(F)cc2c1=O` [CIPROFLOXACIN], which MIC [1] is on record?
Its MIC is at most 0.12 µg/mL.

What about the MIC [2] of the same molecule?
Its MIC is at most 0.12 µg/mL.

What about the MIC [3] of the same molecule?
The MIC was 1 µg/mL (≈ 3.02 µM).

And the MIC [4]?
The MIC was 2 µg/mL (≈ 6.04 µM).

What about the MIC [6] of the same molecule?
Its MIC is at most 0.12 µg/mL.

And the MIC [7]?
Its MIC is at most 0.12 µg/mL.

What about the MIC [8] of the same molecule?
The MIC was 0.25 µg/mL (≈ 0.754 µM).

What about the MIC [9] of the same molecule?
The MIC was 1 µg/mL (≈ 3.02 µM).

And the MIC [10]?
The MIC was 0.5 µg/mL (≈ 1.51 µM).

What about the MIC [11] of the same molecule?
The MIC was over 16 µg/mL.

What about the MIC [12] of the same molecule?
Its MIC is over 16 µg/mL.

And the MIC [13]?
The MIC was 1 µg/mL (≈ 3.02 µM).

What about the MIC [14] of the same molecule?
Its MIC is 1 µg/mL (≈ 3.02 µM).

And the MIC [15]?
The MIC was over 16 µg/mL.

And the MIC [16]?
Its MIC is 0.25 µg/mL (≈ 0.754 µM).

Which results are given for `COc1c(N2CCNC(C)C2)c(F)cc2c(=O)c(C(=O)O)cn(C3CC3)c12` (stereo not drawn) [GATIFLOXACIN]?
MIC [1]: ≤ 0.12 µg/mL; MIC [2]: 0.25 µg/mL (≈ 0.666 µM); MIC [3]: 0.5 µg/mL (≈ 1.33 µM); MIC [4]: 0.5 µg/mL (≈ 1.33 µM); MIC [5]: 1 µg/mL (≈ 2.66 µM); MIC [6]: ≤ 0.12 µg/mL; MIC [7]: ≤ 0.12 µg/mL; MIC [8]: ≤ 0.125 µg/mL; MIC [9]: 0.25 µg/mL (≈ 0.666 µM); MIC [10]: 4 µg/mL (≈ 10.7 µM); MIC [11]: 8 µg/mL (≈ 21.3 µM); MIC [12]: 4 µg/mL (≈ 10.7 µM); MIC [13]: 0.5 µg/mL (≈ 1.33 µM); MIC [14]: 0.5 µg/mL (≈ 1.33 µM); MIC [15]: > 16 µg/mL; MIC [16]: ≤ 0.125 µg/mL

Which results are given for `C[C@@H]1CN(c2c(F)c(N)c3c(=O)c(C(=O)O)cn(C4CC4)c3c2F)C[C@H](C)N1` [SPARFLOXACIN]?
MIC [1]: ≤ 0.12 µg/mL; MIC [2]: 0.25 µg/mL (≈ 0.637 µM); MIC [3]: 16 µg/mL (≈ 40.8 µM); MIC [5]: 0.25 µg/mL (≈ 0.637 µM); MIC [6]: ≤ 0.12 µg/mL; MIC [8]: ≤ 0.125 µg/mL; MIC [9]: ≤ 0.125 µg/mL; MIC [10]: ≤ 0.25 µg/mL; MIC [11]: 8 µg/mL (≈ 20.4 µM); MIC [12]: 16 µg/mL (≈ 40.8 µM); MIC [13]: > 16 µg/mL; MIC [14]: 1 µg/mL (≈ 2.55 µM); MIC [15]: 16 µg/mL (≈ 40.8 µM); MIC [16]: ≤ 0.125 µg/mL
